Results from ChEMBL document CHEMBL4342478, “Discovery of Potent N-Ethylurea Pyrazole Derivatives as Dual Inhibitors of Trypanosoma brucei and Trypanosoma cruzi” (ACS Med Chem Lett, 2020).
pIC50: −log10 of the molar value. In brackets after ≈: the same amount, converted by molar mass. Activity calls are given as the source filed them. No cut-off for these calls is given here.

How the values were obtained:
[1] = system: Trypanosoma cruzi; assay: Antitrypanosomal activity against Trypanosoma cruzi infected in rat H9C2 cells by DRAQ5 DNA dye based imaging analysis; assay type: functional, organism-based
Procedure, shortened: (§1)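 IC50 values are the mean of two independent experiments. The T. b. brucei assay uses free parasites. The T. cruzi assay uses intracellular parasites in H9c2 host cells.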

[2] = Selectivity index, ratio of cytotoxicity against rat H9C2 cells to IC50 for antitrypanosomal activity against Trypanosoma cruzi infected in rat H9C2 cells; assay type: toxicity, cell-based; conditions: read-out: Selectivity Index
[3] = Selectivity index, ratio of IC50 for human HEK293 cells incubated for 69 hrs by resazurin dye based fluorescence analysis to IC50 for antitrypanosomal activity against Trypanosoma brucei brucei BS427; assay type: toxicity; conditions: read-out: Ratio IC50
[4] = system: Trypanosoma brucei brucei; assay: Antitrypanosomal activity against Trypanosoma brucei brucei BS427 after 48 hrs by resazurin dye based fluorescence assay; assay type: functional, organism-based; conditions: for pIC50: Trypanosoma brucei, BS427, 48 h, read-out: IC50; procedure, shortened: as §1
[5] = system: Trypanosoma cruzi; assay: Trypanosomacidal activity against Trypanosoma cruzi strain Y trypomastigotes assessed as reduction in number of infected cells at faster rate at 20 uM measured for 24 to 96 hrs by Hoechst 33342 staining based fluorescence imaging assay; assay type: functional, organism-based
[6] = system: Leishmania donovani; assay: AntiLeishmanial activity against amastigote form of Leishmania donovani MHOM/ET/67/L82 after 72 hrs by Alamar blue dye based fluorometric analysis; assay type: functional, organism-based
[7] = system: Trypanosoma cruzi; assay: Antitrypanosomal activity against Trypanosoma cruzi Tulahuen C2C4 trypomastigotes infected in rat L6 cells after 96 hrs by photometric analysis; assay type: functional, organism-based
[8] = system: Trypanosoma brucei rhodesiense; assay: Antitrypanosomal activity against blood stream form of Trypanosoma brucei rhodesiense STIB900 after 72 hrs by Alamar blue based fluorometric assay; assay type: functional, organism-based
[9] = system: Plasmodium falciparum; assay: Antiplasmodial activity against erythrocytic stage of Plasmodium falciparum after 48 hrs by [3H]-hypoxanthine incorporation assay; assay type: functional, organism-based
[10] = system: Trypanosoma cruzi; assay: Antitrypanosomal activity against Trypanosoma cruzi Tulahuen C4 infected in mouse 3T3 cells by Hoechst/HCS CellMask green dye based assay; assay type: functional, organism-based; conditions: Tulahuen C4, NIH3T3
[11] = Selectivity index, ratio of cytotoxicity against mouse 3T3 cells to IC50 for antitrypanosomal activity against Trypanosoma cruzi Tulahuen C4 infected in mouse 3T3 cells; assay type: toxicity, cell-based; conditions: read-out: Selectivity Index
[12] = Metabolic stability in human liver microsomes; assay type: ADME, Microsome
[13] = Kinetic solubility of compound at pH 2 to 6.5 by nephelometry; assay type: physicochemical; conditions: buffer, read-out: Kinetic_solubility
[14] = Selectivity index, ratio of cytotoxicity against human HEK293 cells to IC50 for antitrypanosomal activity against bloodstream form of Trypanosoma brucei brucei Lister 427; assay type: toxicity, cell-based; conditions: read-out: Selectivity Index
Procedure, shortened: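 Ratio of HEK293 cytotoxicity to the IC50 against free, non-intracellular T. b. brucei parasites. IC50 values are the average of two independent experiments.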

[15] = system: Trypanosoma brucei brucei; assay: Antitrypanosomal activity against bloodstream form of Trypanosoma brucei brucei Lister 427; assay type: functional, organism-based

| Compound | pIC50 [1] | selectivity ratio [2] | selectivity ratio at 69 h [3] | pIC50 [4] | further results |
| --- | --- | --- | --- | --- | --- |
| O=C(NCCn1ccc(-c2ccccc2)n1)c1ccccc1 | 4.30 | 1 | 102 | 6.21 |  |
| O=C(CCn1ccc(-c2ccccc2)n1)Nc1ccccc1 |  |  |  |  | IC50 [4]: Not Active |
| O=C(NCCn1ccc(-c2ccc(F)cc2)n1)N1CCCC1 | 6.49 | 158 | 1060 | 7.12 |  |
| Cc1ccccc1-c1ccn(CCNC(=O)N2CCCCC2)n1 | 6.49 | 158 | 240 | 6.46 |  |
| N#Cc1cccc(-c2ccn(CCNC(=O)N3CCCCC3)n2)c1 | 6.40 | 126 | 236 | 6.46 |  |
| COc1ccccc1-c1ccn(CCNC(=O)N2CCCCC2)n1 |  |  | 32 | 5.59 |  |
| CC(Cn1ccc(-c2ccccc2)n1)NC(=O)N1CCCCC1 (stereo not given) | 6.00 | 50 | 131 | 6.19 |  |
| O=C(NCCn1ccc(-c2ccc(F)cc2F)n1)N1CCCCC1 |  |  | 1880 | 7.35 |  |
| O=C(Cn1ccnc1[N+](=O)[O-])NCc1ccccc1 |  |  |  |  | Activity [5]: Active |
| Cc1ccc(-c2ccn(CCNC(=O)N3CCCCC3)n2)cc1 | 5.00 | 5 | 16 | 5.28 |  |
| O=C(NCCn1ccc(-c2ccccc2Cl)n1)N1CCCCC1 | 6.89 | 398 | 361 | 6.92 |  |
| O=S(=O)(NCCn1ccc(-c2ccccc2)n1)c1ccccc1 | 4.30 | 1 |  |  | IC50 [4]: Not Active |
| O=C(NCCn1ccc(-c2ccc(F)cc2)n1)N1CC[C@@H](F)C1 | 6.60 | 200 | 922 | 7.07 |  |
| CC(C)OC(=O)NCCn1ccc(-c2ccccc2)n1 |  |  | 82 | 6.00 |  |
| O=C(NCCn1ccc(-c2ccccc2)n1)N1CCCCCC1 | 6.20 | 79 | 215 | 6.41 |  |
| O=C(NCCn1ccc(-c2cccc(Cl)c2)n1)N1CCCCC1 | 6.89 | 398 | 327 | 6.89 |  |
| O=C(NCCn1ccc(-c2ccc(Cl)cc2)n1)N1CCCCC1 | 6.00 | 50 | 35 | 5.92 |  |
| O=C(NCCn1ccc(-c2ccccc2)n1)N1CC[C@@H](F)C1 | 6.10 | 63 | 732 | 6.97 |  |
| O=C(NCCn1ccc(-c2ccccc2)n1)N1CC[C@H](F)C1 | 6.60 | 200 | 1300 | 7.21 |  |
| O=C(NCCn1ccc(-c2ccccc2)n1)N1CCCC1 |  |  | 128 | 6.19 |  |

| Compound | pIC50 [1] | selectivity ratio [2] | selectivity ratio at 69 h [3] | pIC50 [4] | further results |
| --- | --- | --- | --- | --- | --- |
| CC(CNC(=O)N1CCCCC1)n1ccc(-c2ccccc2)n1 (stereo not given) | 6.70 | 251 | 358 | 6.64 |  |
| CC(C)NC(=O)NCCn1ccc(-c2ccccc2)n1 |  |  | 11 | 5.12 |  |
| O=C(NCCn1ccc(-c2ccc(F)cc2)n1)N1CC[C@H](F)C1 | 6.89 | 398 | 2450 | 7.49 | Activity [6]: Active; Activity [7]: Active; Activity [8]: Active; Activity [9]: Active |
| O=C(NCCn1ccc(-c2ccccc2F)n1)N1CCCCC1 |  |  | 185 | 7.22 | Activity [6]: Active; Activity [7]: Active; Activity [8]: Active; Activity [9]: Active |
| O=C(NCCn1ccc(-c2ccc(F)c(F)c2)n1)N1CCCCC1 |  |  | 2910 | 7.57 | pIC50 [10]: 6.92; selectivity ratio [11]: 616 |
| O=C(NCCn1ccc(-c2ccc(F)c(F)c2)n1)N1CCCC1 | 7.00 | 501 | 3630 | 7.66 | Stability [12]: Stable; Activity [6]: Active; Activity [7]: Active; Activity [8]: Active; Activity [9]: Active; solubility kinetic [13]: 12.5 to 25 µg/mL (≈ 39 to 78 µM) |
| COc1ccc(-c2ccn(CCNC(=O)N3CCCCC3)n2)cc1 | 4.60 | 2 | 12 | 5.15 |  |
| N#Cc1ccc(-c2ccn(CCNC(=O)N3CCCCC3)n2)cc1 | 4.40 | 1 |  |  |  |
| O=C(NCCn1ccc(-c2ccc(F)cc2)n1)N1CCCCC1 |  |  | 161 | 7.22 | Stability [12]: Stable; Activity [6]: Active; Activity [7]: Active; Activity [8]: Active; Activity [9]: Active |
| Cc1cccc(-c2ccn(CCNC(=O)N3CCCCC3)n2)c1 | 6.49 | 158 | 232 | 6.44 |  |
| O=C(NCCn1ccc(-c2ccccc2)n1)C1CCCC1 | 5.49 | 16 | 39 | 5.96 |  |
| CC(C)(C)C(=O)NCCc1csc(-c2cccc(F)c2)n1 | 5.64 | 27 |  |  | selectivity ratio [14]: > 96; pIC50 [15]: 6.10 |
| O=C(NCCn1ccc(-c2cccc(F)c2)n1)N1CCCCC1 |  |  | 197 | 7.30 | Activity [6]: Active; Activity [7]: Active; Activity [8]: Active; Activity [9]: Active |
| CCN(CC)C(=O)NCCn1ccc(-c2ccccc2)n1 | 5.49 | 16 | 42 | 5.70 |  |
| COc1cccc(-c2ccn(CCNC(=O)N3CCCCC3)n2)c1 | 5.40 | 13 | 67 | 5.92 |  |
| O=C(NCCn1ccc(-c2ccc(F)c(F)c2)n1)N1CC[C@@H](F)C1 | 7.00 | 501 | 4840 | 7.80 | Activity [6]: Active; Activity [7]: Active; Activity [8]: Active; Activity [9]: Active |
| c1ccc(CNCCn2ccc(-c3ccccc3)n2)cc1 |  |  |  |  | IC50 [4]: Not Active |
| N#Cc1ccccc1-c1ccn(CCNC(=O)N2CCCCC2)n1 | 4.89 | 4 | 18 | 5.33 |  |
| O=C(NCCn1ccc(-c2ccccc2)n1)N1CCOCC1 | 4.60 | 2 | 13 | 5.18 |  |
